Source: ChEMBL document CHEMBL1155210, “The discovery of tertiary-amine LXR agonists with potent cholesterol efflux activity in macrophages” (Bioorg Med Chem Lett, 2009)

How the values were obtained:
[1] = system: Macrophage; experiment: Increase in ABCA1 gene expression in human primary macrophages at 100 nM relative to control; type: functional
[2] = system: Macrophage; experiment: Increase in ABCA1 gene expression in human primary macrophages at 30 nM relative to control; type: functional
[3] = system: RAW264.7; experiment: Induction of [3H]cholesterol efflux in mouse RAW264.7 cells loaded with acetylated-LDL after 24 hrs; type: functional, cell-based
Outline: (§1)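 Mouse RAW 264.7 macrophages were grown overnight, then loaded for 24 h with acetylated LDL (final 50 µg/mL) plus 3H-cholesterol (5 µCi/mL). Cells were washed and held 24 h in serum-free, phenol red-free medium with 1% fatty acid-free BSA and compound in DMSO. Efflux then ran 24 h into medium with 0.1% BSA, 5 µg/mL apoA-I and fresh compound. Filtered medium and NaOH cell lysate were counted by scintillation.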

[4] = system: Macrophage; experiment: Increase in ABCG1 gene expression in human primary macrophages at 100 nM relative to control; type: functional
[5] = target: T1, Oxysterols receptor LXR-beta (Homo sapiens, UniProt P55055); experiment: Agonist activity at human LXRbeta assessed as association of SRC1 to LXRbeta ligand binding domain by FRET based cell-free ligand sensing assay
T1 sequence (P55055 whole entry): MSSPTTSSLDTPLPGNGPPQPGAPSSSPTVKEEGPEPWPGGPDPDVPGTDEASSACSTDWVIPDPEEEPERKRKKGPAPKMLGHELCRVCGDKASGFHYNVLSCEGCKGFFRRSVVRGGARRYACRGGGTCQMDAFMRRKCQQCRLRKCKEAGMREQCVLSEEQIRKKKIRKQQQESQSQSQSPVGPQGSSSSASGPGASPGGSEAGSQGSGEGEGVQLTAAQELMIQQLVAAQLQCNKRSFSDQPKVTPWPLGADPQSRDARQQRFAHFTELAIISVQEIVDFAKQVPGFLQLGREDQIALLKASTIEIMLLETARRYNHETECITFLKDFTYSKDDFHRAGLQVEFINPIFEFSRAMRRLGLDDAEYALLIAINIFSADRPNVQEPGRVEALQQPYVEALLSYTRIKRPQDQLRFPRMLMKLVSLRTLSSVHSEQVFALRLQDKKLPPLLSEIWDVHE
Outline: (§2)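 Cell-free FRET ligand-sensing assay measuring ligand-dependent recruitment of a 24-amino-acid steroid receptor coactivator 1 (SRC1) fragment to the LXR ligand-binding domain. Percent efficacy is expressed against the maximal agonist response of the reference agonist. Values are means of at least two experiments, standard deviation ≤10%.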

[6] = target: T2, Oxysterols receptor LXR-alpha (Homo sapiens) (UniProt Q13133); experiment: Agonist activity at human LXRalpha assessed as association of SRC1 to LXRalpha ligand binding domain by FRET based cell-free ligand sensing assay relative 2-(3-(3-((2-chloro-3-(trifluoromethyl)benzyl)(2,2-diphenylethyl)amino)propoxy)phenyl)acetic acid; outline: as §2
T2 sequence (whole entry): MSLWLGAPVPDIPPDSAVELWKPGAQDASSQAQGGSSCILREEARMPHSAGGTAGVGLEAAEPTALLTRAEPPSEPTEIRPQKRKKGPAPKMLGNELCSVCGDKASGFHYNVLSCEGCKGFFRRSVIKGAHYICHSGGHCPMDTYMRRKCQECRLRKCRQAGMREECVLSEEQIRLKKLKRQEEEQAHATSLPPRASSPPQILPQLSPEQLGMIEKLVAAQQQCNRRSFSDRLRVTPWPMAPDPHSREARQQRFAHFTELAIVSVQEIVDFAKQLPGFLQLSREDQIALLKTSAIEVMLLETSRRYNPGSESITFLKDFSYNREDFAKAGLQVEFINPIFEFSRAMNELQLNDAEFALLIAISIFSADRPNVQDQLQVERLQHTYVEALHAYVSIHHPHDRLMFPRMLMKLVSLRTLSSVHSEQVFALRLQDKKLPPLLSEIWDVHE

[7] = system: Macrophage; experiment: Increase in ABCG1 gene expression in human primary macrophages at 30 nM relative to control; type: functional
[8] = system: Macrophage; experiment: Increase in ABCG1 gene expression in human primary macrophages; type: functional, cell-based
[9] = target: T3, Oxysterols receptor LXR-alpha (Homo sapiens, UniProt Q13133); experiment: Agonist activity at human LXRalpha assessed as association of SRC1 to LXRalpha ligand binding domain by FRET based cell-free ligand sensing assay; outline: as §2
T3 sequence (Q13133 whole entry): T2 sequence (whole entry)

[10] = system: Macrophage; experiment: Increase in ABCA1 gene expression in human primary macrophages; type: functional, cell-based
[11] = system: Macrophage; experiment: Increase in SREBP1 gene expression in human primary macrophages at 100 nM relative to control; type: functional
[12] = target: Oxysterols receptor LXR-beta (Homo sapiens) (UniProt P55055); experiment: Agonist activity at human LXRbeta assessed as association of SRC1 to LXRbeta ligand binding domain by FRET based cell-free ligand sensing assay relative to 2-(3-(3-((2-chloro-3-(trifluoromethyl)benzyl)(2,2-diphenylethyl)amino)propoxy)phenyl)acetic acid; design: concentration or dose not given beside the values
[13] = system: RAW264.7; experiment: Induction of [3H]cholesterol efflux in mouse RAW264.7 cells loaded with acetylated-LDL after 24 hrs relative to 2-(3-(3-((2-chloro-3-(trifluoromethyl)benzyl)(2,2-diphenylethyl)amino)propoxy)phenyl)acetic acid; type: functional; outline: as §1
[14] = target: T4, Nuclear receptor subfamily 1 group I member 2 (Homo sapiens, UniProt O75469); experiment: Binding affinity to PXR by scintillation proximity binding assay
T4 sequence (O75469 whole entry): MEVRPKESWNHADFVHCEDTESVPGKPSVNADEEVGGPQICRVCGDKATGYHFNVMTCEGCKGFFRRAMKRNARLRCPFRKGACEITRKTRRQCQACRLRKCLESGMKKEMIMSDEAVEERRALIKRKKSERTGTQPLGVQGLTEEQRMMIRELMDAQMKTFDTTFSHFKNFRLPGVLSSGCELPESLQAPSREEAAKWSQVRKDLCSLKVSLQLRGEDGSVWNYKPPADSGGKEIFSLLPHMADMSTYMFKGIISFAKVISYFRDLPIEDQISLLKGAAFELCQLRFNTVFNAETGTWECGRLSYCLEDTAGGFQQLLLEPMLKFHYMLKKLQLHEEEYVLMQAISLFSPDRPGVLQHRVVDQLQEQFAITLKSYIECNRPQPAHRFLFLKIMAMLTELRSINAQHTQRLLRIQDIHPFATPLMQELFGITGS

[15] = Half life in Sprague-Dawley rat at 2.6 mg/kg, iv; type: ADME, organism-based; design: dose 2.6 mg/kg, route intravenous; conditions: in vivo
[16] = Half life in Sprague-Dawley rat at 4.5 mg/kg, po; type: ADME, organism-based; design: dose 4.5 mg/kg, route oral; conditions: in vivo
Outline: (§3)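 Pharmacokinetics were measured after an intravenous dose of 2.6 mg/kg and an oral dose of 4.5 mg/kg. Oral half-life and oral bioavailability (F%) are reported as mean ± deviation.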

[17] = Volume of distribution at steady state in Sprague-Dawley rat at 2.6 mg/kg, iv; type: ADME, organism-based; design: dose 2.6 mg/kg, route intravenous; conditions: in vivo, read-out: Vdss
[18] = Cmax in Sprague-Dawley rat at 2.6 mg/kg, iv; type: ADME, organism-based; design: dose 2.6 mg/kg, route intravenous; conditions: in vivo
[19] = Oral bioavailability in Sprague-Dawley rat at 4.5 mg/kg; type: ADME, organism-based; conditions: in vivo; outline: as §3
[20] = Plasma clearance in Sprague-Dawley rat at 2.6 mg/kg, iv; type: ADME, organism-based; design: dose 2.6 mg/kg, route intravenous

| SMILES | fold change (FC) [1] | fold change (FC) [2] | EC50 [3] [µM] | fold change (FC) [4] | EC50 [5] [µM] | Activity [6] [%] | fold change (FC) [7] | Activity [8] | EC50 [9] [µM] | Activity [10] | fold change (FC) [11] | Activity [12] [%] | fold change (FC) [13] | Ki [14] [µM] | half-life [15] [h] | half-life [16] [h] | Vd [17] [L/kg] | Cmax [18] [ng/mL] | bioavailability [19] [%] | clearance [20] [mL/min/kg] |
| --- | --- | --- | --- | --- | --- | --- | --- | --- | --- | --- | --- | --- | --- | --- | --- | --- | --- | --- | --- | --- |
| CC(C)(C(=O)O)c1cccc(OCCCN(Cc2cccc(C(F)(F)F)c2Cl)CC(c2ccccc2)c2ccccc2)c1 | 4 | 3 | 0.007 | 11.2 | 0.015 | 100 | 7.5 | Dose-dependent effect | 0.043 | Dose-dependent effect | 5.8 | 95 | 2 | – | – | – | – | – | – | – |
| O=C(O)C1CCCc2c(OCCCN(Cc3cccc(C(F)(F)F)c3Cl)CC(c3ccccc3)c3ccccc3)cccc21 (racemic) | 2.6 | 1.4 | 0.018 | 3.6 | 0.026 | 100 | 2 | Dose-dependent effect | 0.056 | Dose-dependent effect | 2.6 | 100 | 2 | – | – | – | – | – | – | – |
| O=C(O)Cc1cccc(OCCCN(Cc2cccc(C(F)(F)F)c2Cl)CC(c2ccccc2)c2ccccc2)c1 | 3.1 | 2 | 0.029 | 5.4 | – | – | 3.2 | Dose-dependent effect | 0.2 | Dose-dependent effect | 4.1 | – | – | 2 | – | – | – | – | – | – |
| C[C@@H](CCOc1cccc(CC(=O)O)c1)N(Cc1cccc(C(F)(F)F)c1Cl)CC(c1ccccc1)c1ccccc1 | – | – | 0.054 | – | 0.087 | 91 | – | – | 0.211 | – | – | 80 | – | – | – | – | – | – | – | – |
| O=C(O)Cc1ccc2cc(CCN(Cc3cccc(C(F)(F)F)c3Cl)CC(c3ccccc3)c3ccccc3)oc2c1 | – | – | – | – | 0.063 | 53 | – | – | 0.331 | – | – | 75 | – | – | – | – | – | – | – | – |
| C[C@H](CCN(Cc1cccc(C(F)(F)F)c1Cl)CC(c1ccccc1)c1ccccc1)Oc1cccc(CC(=O)O)c1 | – | – | 0.034 | – | 0.041 | 78 | – | – | 0.2 | – | – | 76 | – | > 10 | – | – | – | – | – | – |
| C[C@H](CCOc1cccc(CC(=O)O)c1)N(Cc1cccc(C(F)(F)F)c1Cl)CC(c1ccccc1)c1ccccc1 [ABEQUOLIXRON] | 6.3 | 3.6 | 0.017 | 8 | 0.025 | 100 | 4.2 | Dose-dependent effect | 0.074 | Dose-dependent effect | 5.5 | 89 | 2 | > 10 | 1.82 | 2.4 | 1.9 | 2130 | 71 | 23.7 |
| C[C@@H](COc1cccc(CC(=O)O)c1)CN(Cc1cccc(C(F)(F)F)c1Cl)CC(c1ccccc1)c1ccccc1 | – | – | 0.076 | – | 0.086 | 67 | – | – | 0.28 | – | – | 70 | – | – | – | – | – | – | – | – |
| O=C(O)Cc1ccc2oc(CCN(Cc3cccc(C(F)(F)F)c3Cl)CC(c3ccccc3)c3ccccc3)cc2c1 | – | – | – | – | 0.145 | 20 | – | – | 0.305 | – | – | 26 | – | – | – | – | – | – | – | – |
| C[C@H](CCOc1cccc(C(C)(C)C(=O)O)c1)N(Cc1cccc(C(F)(F)F)c1Cl)CC(c1ccccc1)c1ccccc1 | – | – | < 0.003 | – | 0.011 | 100 | – | – | 0.009 | – | – | 100 | 2 | – | – | – | – | – | – | – |
| CC(C(=O)O)c1cccc(OCCCN(Cc2cccc(C(F)(F)F)c2Cl)CC(c2ccccc2)c2ccccc2)c1 (stereo not given) | – | – | 0.015 | – | 0.015 | 100 | – | – | 0.046 | – | – | 90 | 2 | – | – | – | – | – | – | – |
| CCC(CC)(C(=O)O)c1cccc(OCCCN(Cc2cccc(C(F)(F)F)c2Cl)CC(c2ccccc2)c2ccccc2)c1 | – | – | – | – | 0.174 | 69 | – | – | 0.38 | – | – | 68 | – | – | – | – | – | – | – | – |
| C[C@@H](CCN(Cc1cccc(C(F)(F)F)c1Cl)CC(c1ccccc1)c1ccccc1)Oc1cccc(CC(=O)O)c1 | – | – | – | – | 0.145 | 39 | – | – | 0.365 | – | – | 59 | – | – | – | – | – | – | – | – |
